Compound activity deposited in PubChem BioAssay by several laboratories.
Granule exo inh: LAMP-1 surface exposure blockers, TALL-104 cells – cell-based, flow cytometry, MLPCN library, primary screen. TALL-104 LAMP-1 surface exposure; cells stimulated with thapsigargin and PMA. hit rate 0.66% among 360,000. inhibition, % at 10 µM;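 active means inhibition above about 55%, limit read from the data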
ATG4B inhibitor: ATG4B protease inhibitors, primary screen, biochemical, fluorescence, uHTS; Cysteine protease ATG4B (Homo sapiens), Q9Y4P1; ATG4B cleavage of LC3-PLA2, NBD-HPC fluorescence, 1 h; inhibition, % at 8.33 µM; hit rate 0.51% among 340,000; AID 504462, 2011; in the data active means inhibition above about 40%
ABCB6 inh MLPCN: ABCB6 transporter inhibitors, primary screen, K562-ABCB6 cells, flow cytometry, MLPCN library | hit rate 0.19% among 360,000 | ATP-binding cassette sub-family B member 6 (Homo sapiens), Q9NP58 | AID 602162, 2011 | K562-ABCB6 porphyrin accumulation, 1 h; stronger effect = lower value | fluorescence ratio to DMSO, % at 10 µM;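 active means fluorescence ratio to DMSO below 75%, the collection mean minus 3 SD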;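 further: signal is porphyrin accumulated inside mitochondria; lower ratio means ABCB6 inhibition with less porphyrin fluorescence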
Arr AP2 block: inhibitors of beta-arrestin/AP2 binding, primary screen, biochemical, GPCR trafficking, flow cytometry | beta-arrestin 1 C-terminal peptide binding to AP2 beta2-adaptin appendage (human) | FITC-arrestin peptide / GST-AP2 beads; AP2 beta2 appendage carries R879A mutation | inhibition, % at 10 µM | hit rate 0.31% among 340,000;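 active means inhibition above a set limit, near 3 SD of compounds lacking own fluorescence, cut at about 54% in these data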
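Measured by: flow cytometry, FL1 (488/535 nm); Material: AP2 appendage R879A on GSH beads; Evaluation: percent response; Timing: pre-incubation 12 min, peptide binding 1 h, room temperature; Also added: 50 nM FITC-arrestin peptide; Medium: PBS with 0.05% Tween 20 and 0.1% BSA.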
NRP1-CendR mod: modulators of CendR peptide binding to NRP-1, primary screen, biochemical, fluorescence polarization, uHTS; Neuropilin-1 (Homo sapiens), O14786; FAM-RPARPAR peptide binding to NRP-1; inhibition, % at 25 µM; hit rate 0.85% among 360,000; AID 602438, 2012;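 active means inhibition or corrected inhibition above about 18%, plus a signal ratio from 0.5 to 1.5, limit read from the data, passing the limit was not always enough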
Target sequence (O14786 whole entry, looked up): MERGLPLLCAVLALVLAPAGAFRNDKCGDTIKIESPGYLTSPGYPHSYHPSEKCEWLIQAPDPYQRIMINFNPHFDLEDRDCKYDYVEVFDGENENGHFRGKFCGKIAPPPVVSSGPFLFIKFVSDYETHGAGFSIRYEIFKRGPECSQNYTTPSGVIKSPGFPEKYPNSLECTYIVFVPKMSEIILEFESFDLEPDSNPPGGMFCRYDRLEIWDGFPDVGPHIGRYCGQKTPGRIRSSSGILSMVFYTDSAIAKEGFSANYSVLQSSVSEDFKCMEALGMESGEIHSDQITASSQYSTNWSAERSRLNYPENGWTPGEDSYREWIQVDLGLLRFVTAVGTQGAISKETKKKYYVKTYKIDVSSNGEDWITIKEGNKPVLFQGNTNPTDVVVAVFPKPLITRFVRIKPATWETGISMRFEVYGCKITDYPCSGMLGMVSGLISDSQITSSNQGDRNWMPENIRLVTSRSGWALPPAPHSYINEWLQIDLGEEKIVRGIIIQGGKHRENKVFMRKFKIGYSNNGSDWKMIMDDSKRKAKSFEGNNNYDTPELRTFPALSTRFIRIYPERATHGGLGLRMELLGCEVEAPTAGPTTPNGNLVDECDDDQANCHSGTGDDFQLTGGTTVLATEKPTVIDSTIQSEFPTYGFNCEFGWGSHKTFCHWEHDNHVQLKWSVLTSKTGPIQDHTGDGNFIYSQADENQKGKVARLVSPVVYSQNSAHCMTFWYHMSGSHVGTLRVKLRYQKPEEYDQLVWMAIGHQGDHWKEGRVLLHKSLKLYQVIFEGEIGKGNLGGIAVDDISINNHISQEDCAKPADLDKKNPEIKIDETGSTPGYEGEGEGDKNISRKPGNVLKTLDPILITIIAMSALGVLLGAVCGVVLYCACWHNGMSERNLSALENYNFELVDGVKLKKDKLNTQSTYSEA
Myeloid diff 2: induction of myeloid progenitor differentiation, primary screen, cell-based, flow cytometry, MLPCN library | hit rate 1% among 360,000 | calls only at 10 µM | AID 624256, 2012 | ER-HoxA9 myeloid progenitors, lysozyme-GFP differentiation;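 active means normalized GFP-positive differentiation at or above the plate's own cutoff, the solvent-only control mean plus 3 SD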;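 further: cells exposed to compound for four days before flow analysis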
ATG4B confirm: ATG4B protease inhibitors, retest, confirmation, biochemical, fluorescence, single concentration. inhibition, % at 8.33 µM. hit rate 92% among 320. ATG4B protease fluorescent substrate cleavage assay. shares compounds with ATG4B inhibitor. AID 504757, 2011; in the data active means inhibition above about 39%
PLA2 ctr: PLA2 enzyme inhibition, counter-screen for ATG4B inhibitor project, biochemical, single concentration, uHTS hits; shares compounds with ATG4B inhibitor; purified PLA2, NBD-C6-HPC fluorescence, 45 min; inhibition, % at 8.33 µM; hit rate 66% among 1,600; in the data active means inhibition above about 50%
A number is an active result; 0 = inactive; - = not tested or not shown. Rows were chosen to be rich in hits. Some 3.3% of all compounds tested hit in one or more screens of this group.

SMILES	Granule exo inh	ATG4B inhibitor	ABCB6 inh MLPCN	Arr AP2 block	NRP1-CendR mod	Myeloid diff 2	PLA2 ctr	others
CCCCNc1nc(N)nc(-c2cc(Cl)ccc2O)n1	0	46	0	0	0	0	50
Cc1nn(-c2cccc(C(F)(F)F)c2)c(Cl)c1/C=N/Nc1cccc(C(=O)O)c1	0	57	0	0	0	0	67
COc1cc(OC)cc(-c2nc3ccccc3c(=O)n2OC(=O)c2ccc(Br)cc2)c1	0	55	0	0	0	0	0	ATG4B confirm=0
CC(C)c1ccc(NC2CCCN(C(=O)c3ccsc3)C2)cc1 (centres undefined)	0	77	0	0	0	0	78
CCCc1ccc(OC(=O)c2cccs2)cc1	0	43.5	0	0	0	0	0	ATG4B confirm=70.5
NC(=O)c1sc2nc3c(c(-c4ccc(Cl)cc4)c2c1N)CCCC3	0	49	0	0	0	0	66
Cc1ccc(C(C)C)c(O)c1C(=O)O	0	0	0	0	0	0	-
O=c1c2ccccc2nc(/C=C/c2ccc(O)cc2)n1CCc1ccccc1	0	47.9	0	0	0	0	0	ATG4B confirm=72.0
O=C1C2C3C=CC(C3)C2C(=O)N1/N=C/c1cn(Cc2ccc(F)cc2)c2ccccc12 (centres undefined)	0	48.1	0	0	0	0	69.5
Cc1nn(C)cc1C1C2=C(CC(C)(C)CC2=O)N(c2ccccc2)C2=C1C(=O)CC(C)(C)C2	0	0	0	0	0	0	-
CN(CC(=O)Nc1ccccc1-c1ccccc1)Cc1ccccc1Cl	0	55	0	0	0	0	52
CCc1ccc(NC(=O)C(C)Nc2ccc(S(=O)(=O)NC(C)=O)cc2)cc1 (centres undefined)	0	0	0	0	0	0	-
CCCCN(C=O)c1c(CC)nc2ccc(C(=O)NCc3cccs3)cn12	0	-	0	-	0	0	-
N=C1SC(c2ccccc2)C(=O)N1c1ncc(Cc2ccccc2Cl)s1 (centres undefined)	0	79.3	0	0	0	0	79.8
CCC(C)(C)C1CCc2c(sc(NC(=O)c3ccccc3C(=O)O)c2C#N)C1 (centres undefined)	0	71.3	0	0	0	0	87.5
Cc1ccc(C(=O)O)cc1-c1ccc(/C=C2\SC(=O)N(CC(=O)Nc3ccccc3)C2=O)o1	0	0	0	0	0	0	-
CC1CCC(NC(=O)c2cccc(S(=O)(=O)N3CCOCC3)c2)CC1 (centres undefined)	0	-	0	-	0	0	-
CSc1cccc(NC(=O)C2CCN(S(=O)(=O)c3ccc4c(c3)NC(=O)CO4)CC2)c1	0	0	0	0	0	0	-
O=C(CCn1c(=O)sc2ccccc21)Nc1ccon1	0	0	0	0	0	0	-
O=C(COC(=O)Cc1ccccc1[N+](=O)[O-])NCc1ccc(F)cc1	0	0	0	0	0	0	-
O=C(CSc1nc2ccccc2n1CC(=O)N1CCOCC1)N1CCCC1	0	0	0	0	0	0	-
COC(=O)/C=C1\SC(=Nc2ccc(Cl)c(Cl)c2)NC1=O	0	79.0	0	0	0	0	0	ATG4B confirm=79.2
COc1ccc(-c2nc(CCNS(=O)(=O)c3ccc4c(c3)OCCO4)cs2)cc1	0	0	0	0	0	0	-
CC(C)CSC1=NSC2=NC(=O)/C(=C\c3coc4ccccc4c3=O)C(=N)N12	0	49.8	0	0	0	0	52.6
CCOC(=O)c1c(NC(C)=O)sc(/C(C)=N/Nc2ccc(C(=O)O)cc2)c1C	0	0	0	0	0	-	-
SMILES	Granule exo inh	ATG4B inhibitor	ABCB6 inh MLPCN	Arr AP2 block	NRP1-CendR mod	Myeloid diff 2	PLA2 ctr	others
Cc1ccc(O)c(-c2cc(-c3ccccc3C)[nH]n2)c1	0	55.5	0	0	0	0	61.9
Cc1cc(C)n2c(Nc3ccc4c(c3)OCCO4)c(CC(C)C)nc2n1	0	-	0	-	0	0	-
CC1S/C(=N/N=C/c2ccco2)N(Cc2ccccc2)C1=O (centres undefined)	0	0	0	0	0	0	-
Cc1cccc(CNc2ncnc3ccc(-c4ccccc4Cl)cc23)c1	0	51	0	0	0	0	52
O=C1CC/C=C\C[C@@H](CC(=O)N(CCO)Cc2ccccc2)C(=O)NC[C@@H](c2ccccc2)O1	0	0	0	-	0	0	-
CCOC(=O)c1c(C)nc2sc(C(N)=O)c(N)c2c1-c1ccc(OC)cc1	0	65	0	0	0	0	74
O=C(NCc1nnc2c3ccccc3c(-c3ccccc3)nn12)c1ccc(Cl)cc1	0	42	0	0	0	0	58
Cc1ccc(O)c(C(=O)c2cnc3c(c2)c(C)nn3C)c1	0	0	0	0	0	0	-
CCOc1ccc(OCC(=O)Nc2ccc(OC)cc2)cc1	0	0	0	0	0	0	-
S=c1[nH]nc(-c2cccc(Cl)c2)n1/N=C/c1ccc(-c2ccccc2Br)o1	0	0	0	0	0	0	-
CCCCC[C@@H]1C=C(C(=O)O)[C@H](c2ccc3c(c2)OCO3)N1S(=O)(=O)c1ccc(C)cc1	0	50.4	0	0	0	0	57.0
O=C(COC(=O)c1ccccc1)NCC1COc2ccccc2O1 (centres undefined)	0	-	0	-	0	0	-
C=CCNC(=O)c1ccccc1NC(=O)c1ccccc1N(C)S(C)(=O)=O	0	0	0	0	0	0	-
O=C(Nc1nc2nc(-c3ccccc3)cc(-c3ccccc3)n2n1)c1ccco1	0	42	0	0	0	0	51
CCCCCCCCCCCCCCCCn1cc[n+](C)c1	0	48.5	0	0	0	-	0	ATG4B confirm=49.9
COc1ccc(C(=O)c2sc3nc(C)cc(-c4cccs4)c3c2N)cc1	0	0	0	0	0	0	-
CCCCN(c1ccccc1)S(=O)(=O)c1cccc(C(=O)Nc2c(C)n(C)n(-c3ccccc3)c2=O)c1	0	0	0	0	0	0	-
CCOc1ccccc1N1CC(C(=O)Nc2cc(Cl)ccc2-n2cncn2)CC1=O (centres undefined)	0	0	0	0	0	0	-
O=[N+]([O-])c1cccc(COc2cccc(CN3CCCC3)c2)c1	0	-	0	0	0	0	-
Cc1cc(C(=O)N2CCCC(C(=O)c3ccc(Oc4ccccc4)cc3)C2)n[nH]1 (centres undefined)	0	46	0	0	0	0	0	ATG4B confirm=62
COc1ccc(C(=O)Nc2cc(C(=O)c3ccccc3)c(C)oc2=O)cc1	0	44	0	0	0	0	0	ATG4B confirm=69
